Screening data from PubChem.
Redox H2O2 prof: compounds producing H2O2 with reducing agent – biochemical, NIH compound library profiling, artefact control for MLSCN library redox annotation, primary screen; DTT-dependent redox cycling H2O2, phenol red/HRP absorbance; 100% = 100 µM peroxide control, 0% = buffer; activation, % at 10 µM; actives 0.03% (n = 200,000);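 active means activation of at least 50% relative to the plate's high and low controls in the primary single-dose screen; inactive means activation below 50%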;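 further: compound incubated with DTT at 0.8 mM final as the reducing agent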
p97 inhibitor: inhibitors of human p97 ATPase, primary screen, biochemical | AID 1481, 2009 | actives 0.42% (n = 220,000) | Transitional endoplasmic reticulum ATPase (Homo sapiens), P55072 | recombinant p97 ATPase, Kinase-Glo ATP luminescence, 3 h | inhibition, % at 8 µM; in the data active means inhibition above about 15%;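 further: 0% = DMSO vehicle and 100% = wells lacking enzyme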
ROMK mod: ROMK potassium channel modulators, primary screen, cell-based, thallium flux, MLSMR library; Tet-inducible ROMK, thallium flux fluorescence; actives lie on both sides; B-score at 10 µM; actives 2% (n = 130,000); AID 1918, 2009;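 active means signal ratio slope over the read window, or its plate-corrected B-score, at least 3 SD from the plate mean, either direction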;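 further: B-score of the F/F0 ratio slope over 7 to 12 s after thallium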
PKD1 inh: inhibitors of human PKD1 kinase, biochemical, fluorescence polarization; PKD1 kinase fluorescence polarization assay; Serine/threonine-protein kinase D1 (Homo sapiens), Q15139; actives 0.056% (n = 200,000); inhibition, % (concentration not given with the values); in the data active means inhibition above about 50%
Target sequence (Q15139 whole entry, looked up): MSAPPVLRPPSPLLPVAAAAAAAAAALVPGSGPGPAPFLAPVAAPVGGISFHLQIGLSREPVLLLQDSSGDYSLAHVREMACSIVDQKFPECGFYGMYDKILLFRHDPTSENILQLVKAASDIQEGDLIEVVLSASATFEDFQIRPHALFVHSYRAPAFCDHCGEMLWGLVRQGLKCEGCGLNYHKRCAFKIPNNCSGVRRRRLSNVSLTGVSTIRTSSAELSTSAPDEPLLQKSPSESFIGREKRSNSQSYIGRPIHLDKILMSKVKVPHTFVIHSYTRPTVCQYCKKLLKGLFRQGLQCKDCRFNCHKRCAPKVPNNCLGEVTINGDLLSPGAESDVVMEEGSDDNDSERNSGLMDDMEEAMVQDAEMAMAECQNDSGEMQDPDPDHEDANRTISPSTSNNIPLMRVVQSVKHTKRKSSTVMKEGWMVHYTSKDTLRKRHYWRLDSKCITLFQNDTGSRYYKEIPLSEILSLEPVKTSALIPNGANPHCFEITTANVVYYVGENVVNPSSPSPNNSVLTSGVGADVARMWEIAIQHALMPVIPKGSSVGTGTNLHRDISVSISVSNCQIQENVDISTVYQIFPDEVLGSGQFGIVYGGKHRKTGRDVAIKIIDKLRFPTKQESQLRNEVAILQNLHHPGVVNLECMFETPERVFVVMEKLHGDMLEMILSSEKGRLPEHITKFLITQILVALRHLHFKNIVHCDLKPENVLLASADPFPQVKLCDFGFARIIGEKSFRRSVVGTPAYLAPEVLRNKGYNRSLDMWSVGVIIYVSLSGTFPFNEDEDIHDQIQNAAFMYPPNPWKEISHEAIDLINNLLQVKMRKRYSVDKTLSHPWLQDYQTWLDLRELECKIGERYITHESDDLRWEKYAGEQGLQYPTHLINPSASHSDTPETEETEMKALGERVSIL
MDM2 E3 inh: MDM2-luciferase reporter signal enhancers, primary screen, MDM2 E3 ligase inhibitor project, cell-based, luminescence, 1536-well. signal enhancement, % at 5 µM. cell-based MDM2 ubiquitination luciferase reporter, 2 h; 0 = plate control, 100 = twice control, blank-subtracted. AID 1230, 2008. actives 0.11% (n = 210,000). E3 ubiquitin-protein ligase Mdm2 (Homo sapiens), Q00987;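 active means signal enhancement of 30% or more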;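 further: luminescence tracks abundance of the self-degrading MDM2-luciferase fusion protein; higher signal means inhibition of MDM2 E3 ligase activity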
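Timing – 2 h compound exposure at 37 °C · Assay system – mammalian cells stably expressing self-ubiquitinating, self-degrading MDM2 E3–luciferase fusion · Amount – 2000 cells seeded into each well · Measure – % luminescence enhancement versus blank-corrected plate control mean · Measured by – SteadyLite luminescence, 15 min reagent step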
Cl transport mod: KCC2 cotransporter modulators, thallium flux, primary screen, cell-based, HEK293 KCC2, FluoZin-2 fluorescence, MLSMR; AID 1456, 2008; KCC2 cells, thallium flux FluoZin-2 fluorescence; Solute carrier family 12 member 5 (Homo sapiens), Q9H2X9; B-score of Tl+ flux slope (higher = more flux/activation; lower = inhibition) at 10 µM; actives 2.2% (n = 190,000);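 active means thallium flux slope and its plate-corrected score both differing from the plate sample mean at a set confidence after two filtering rounds, in either direction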;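 further: slope of fluorescence scaled to starting intensity during 10 to 20 s after thallium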
KCC2 sec1: KCC2 modulators in sodium-free buffer, confirmation, cell-based, HEK293 KCC2, thallium flux, secondary assay | shares compounds with Cl transport mod | FluoZin2 fluorescence; active compounds read high | normalised thallium flux (F/F0 slope) at 10 µM | actives 15% (n = 3,700);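 active means thallium flux slope above the same plate's solvent-only control mean plus 3 SD; inconclusive means the two replicate wells disagree; inactive means no significant difference from solvent-only control wells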
KCC2 bumet counter: thallium flux persisting under bumetanide in KCC2 cells, confirmation, counter-screen for KCC2 modulator project, cell-based, HEK293 KCC2, FluoZin2, secondary assay 3; shares compounds with Cl transport mod; HEK293-KCC2 + bumetanide/ouabain; active compounds read high; normalized thallium flux at 10 µM; actives 49% (n = 3,700);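 active means thallium entry rate above the same plate's blocked-transporter control wells by more than 3 SD; inconclusive means the two repeat wells disagree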;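 further: raw slope of fluorescence over initial fluorescence between 10 and 20 s after thallium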
KCC2 secondary2: KCC2 modulators without ouabain present, confirmation, cell-based, HEK293 KCC2, thallium flux, FluoZin2, secondary assay 2. actives 23% (n = 3,700). normalized thallium flux at 10 µM. shares compounds with Cl transport mod. thallium flux FluoZin2 fluorescence; actives lie on both sides; F/F0 rise rate, 10–20 s post-thallium;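 active means thallium flux slope more than 3 SD above or below the plate's solvent-only control mean, mostly below; inconclusive means the two repeat wells disagreed; inactive means no significant shift from solvent-only controls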;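 further: raw slope with 0.1% DMSO as baseline and bumetanide as block control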
HEK293 Tl flux: thallium flux modulation in parental HEK cells, confirmation, counter-screen for KCC2 modulator project, cell-based, counterscreen 1; shares compounds with Cl transport mod; HEK293 parental cells, thallium flux FluoZin2, ouabain; baseline-ratio fluorescence slope, 10–20 s after thallium; thallium flux rate (normalised fluorescence) at 10 µM; actives 46% (n = 3,700); AID 1716, 2009;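 active means thallium flux rate significantly above the same plate's solvent-only control wells, beyond their mean plus 3 SD; inconclusive means the two replicate wells gave conflicting results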
KCC2 retest ouab: KCC2 inhibitors and activators, ouabain retest, confirmation, HEK-KCC2 cells. shares compounds with Cl transport mod. HEK293-KCC2, thallium flux FluoZin2 fluorescence; bidirectional: low = inhibitor, high = activator. raw Tl+ flux slope (below DMSO = inhibition, above = activation) at 10 µM. actives 48% (n = 3,700). AID 1717, 2009;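 active means thallium flux slope beyond 3 SD from same-plate DMSO control mean in most replicates, usually higher, sometimes lower; inconclusive means repeat tests gave conflicting results; inactive means no significant difference from controls in most replicates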;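 further: slope of initial-normalized fluorescence between seconds 10 and 20 after thallium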
HEK counter2: native HEK Tl+ uptake effects, second counter-screen – HEK cells, counterscreen 2, counter-screen for KCC2 modulator project, confirmation; AID 1718, 2009; thallium flux slope at 10 µM; HEK293 parental, thallium flux FluoZin-2 fluorescence slope; actives 33% (n = 3,700); shares compounds with Cl transport mod;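 active means thallium flux slope above the same plate's solvent-control mean plus 3 SD in both duplicate wells; inconclusive means duplicate wells that disagreed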;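 further: run without ouabain in cells lacking the KCC2 cotransporter; slope of fluorescence scaled to its starting value between 10 and 20 s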
* = called active by the depositor; u = inconclusive; x = not tested or not shown. This is a sample that favours compounds with a hit; in the whole collection about 3.4% have one here.

SMILES | Redox H2O2 prof | p97 inhibitor | ROMK mod | PKD1 inh | MDM2 E3 inh | Cl transport mod | KCC2 sec1 | KCC2 bumet counter | KCC2 secondary2 | HEK293 Tl flux | KCC2 retest ouab | HEK counter2
Cc1ccc(C)c(S(=O)(=O)NC(CC(C)C)C(=O)O)c1 (centres undefined) | 1 | 5 | x | -7 | -12 | 5.6* | 0.019 | u | 0.031 | 0.0073 | 0.014 | 0.01
CC(C)c1nnc(NC(=O)c2c(O)c3cccc4c3n(c2=O)CCC4)s1 | 0 | 6 | 0.043 | -4 | -1 | x | 0.0076 | 0.009* | 0.027 | 0.0063 | 0.017* | 0.0093
S=C(NCc1ccco1)N/N=C/c1ccccc1Cl | 0 | 2 | -0.027 | -12 | 1 | 7.3* | 0.0089 | 0.018* | 0.031 | 0.0095* | 0.034* | u
C#CCOCCOCCOCCNc1nc(N2CCN(C(=O)C(CCC(=O)O)n3cc(C(N)CC(C)C)nn3)CC2)nc(N2CCN(C(=O)C(Cc3cc4ccccc4[nH]3)n3cc(C(N)Cc4ccc(O)cc4)nn3)CC2)n1 (centres undefined) | -1 | 5 | x | 0 | x | 0.98 | x | x | x | x | x | x
CCOc1ccc(CCNC(=O)C2CCC(=O)N2CCc2ccccc2)cc1OCC (centres undefined) | 0 | 0 | x | 1 | -12 | x | 0.016 | 0.004 | 0.031 | 0.0069 | 0.016 | 0.0098
COC(CNC(=O)[C@H](CSCc1ccccc1)N1Cc2ccccc2C1=O)OC | -1 | -2 | x | 5 | 5 | -0.063 | x | x | x | x | x | x
CCOc1ccccc1NC(=O)NC(=O)N(C)S(=O)(=O)c1ccc(C)cc1 | -1 | 1 | 0.019 | 0 | 1 | -0.46 | x | x | x | x | x | x
CCOC(=O)N1CCN(c2nc3ccccc3nc2C(C#N)S(=O)(=O)c2ccc(C)cc2)CC1 (centres undefined) | 1 | 4 | -0.45 | 2 | -22 | x | 0.01 | 0.0062 | 0.027* | u | u | u
Cc1ccccc1-c1nc(CS(=O)CC(=O)NCc2ccccc2)c(C)o1 (centres undefined) | -2 | 0 | x | -12 | -1 | x | 0.006 | u | 0.024* | 0.0067 | u | 0.011
O=C1COc2ccc(C(=O)COC(=O)c3ccco3)cc2N1 | x | 4 | -0.067 | x | -7 | 0.12 | x | x | x | x | x | x
CN(C(=S)NC(=O)/C=C/c1ccc(F)cc1)C1CCCCC1 | 0 | 2 | -2 | -1 | -1 | 12* | 0.012 | 0.072* | 0.033 | 0.019* | u | 0.014*
Cc1nn(C)c(C(=O)Nc2ccc(S(=O)(=O)NC34CC5CC(CC(C5)C3)C4)cc2)c1Br | 0 | -9 | 0.23 | 7 | 1 | 0.7 | x | x | x | x | x | x
O=C(NC1CCCCC1)N1CCCC(CNS(=O)(=O)Cc2ccccc2)C1 (centres undefined) | -1 | 2 | 0.44 | 0 | -1 | -1.2 | x | x | x | x | x | x
O=C(NCCCCc1ccccc1)C1CC(c2ccccc2C(F)(F)F)=NO1 (centres undefined) | x | x | x | x | 14 | -4.2* | 0.008 | 0.0044 | 0.023* | 0.0064 | 0.016* | 0.0098
CCC(C)(C)NC(=S)Nc1ccccc1C | -2 | -4 | -1.5 | -6 | -89 | 0.91 | x | x | x | x | x | x
COc1cc(OC)c(OC)cc1/C=C/c1cc(C(F)(F)F)[nH]c(=O)n1 | 0 | 6 | -1.6 | -3 | 8 | -4.7* | u | -0.0019* | u | 0.003* | 0.012* | 0.005*
Oc1cccc2ccc(/C=C/c3cccs3)nc12 | 0 | -7 | x | -3 | -6 | 15* | 0.0096 | 0.019* | 0.032 | 0.013* | u | 0.011
O=C(O)c1ccccc1NS(=O)(=O)c1ccc(NNC(=S)Nc2ccc(OC(F)F)cc2)c([N+](=O)[O-])c1 | -1 | 3 | x | 2 | -16 | -0.13 | x | x | x | x | x | x
Cc1[nH]c2ccccc2c(=O)c1CN1CCCCC1 | 0 | -3 | x | 2 | -10 | 0.41 | x | x | x | x | x | x
O=C(NCC1CCCN(C(=O)NCc2ccccc2)C1)c1ccc2c(c1)OCO2 (centres undefined) | 0 | -7 | -0.21 | -4 | -9 | 0.15 | x | x | x | x | x | x
c1ccc(C2Oc3ccccc3C3CC(c4cccs4)=NN32)cc1 (centres undefined) | 0 | 5 | x | 5 | -7 | 9.3* | 0.01 | 0.046* | 0.037 | 0.06* | 0.055* | 0.02*
CCOC(=O)C(Cc1ccccc1)C(=O)Nc1ccc(N(CC)CC)cc1 (centres undefined) | 0 | 1 | -0.29 | 11 | -10 | -0.05 | x | x | x | x | x | x
O=C(NC(=S)Nc1ccccc1N1CCCC1)c1ccc(F)cc1 | 0 | -1 | -0.41 | 6 | -9 | 16* | 0.018* | 0.05* | 0.035 | 0.048* | 0.039* | 0.015*
Cc1cc(C(=O)CSc2nc(N)cc(=O)[nH]2)c(C)n1CCc1ccc(F)cc1 | 2 | 0 | x | -8 | -19 | -4.2* | 0.0092 | 0.0051 | 0.033 | 0.0074 | 0.018 | 0.011
O=C1N/C(=C/c2ccc(N3CCCC3)cc2)C(=O)N1c1ccccc1 | 1 | 3 | -0.04 | -20 | -8 | -0.64 | x | x | x | x | x | x
